Results: paper PMC3343186 (Nature, 2012)

Key:
REV-ERBα = target: T1, REV-ERBα (Homo sapiens, UniProt P20393); type: cell-based; settings: HEK293 cells, comparison with SR9011 and SR9009
T1 sequence (P20393 284-614 limits assumed): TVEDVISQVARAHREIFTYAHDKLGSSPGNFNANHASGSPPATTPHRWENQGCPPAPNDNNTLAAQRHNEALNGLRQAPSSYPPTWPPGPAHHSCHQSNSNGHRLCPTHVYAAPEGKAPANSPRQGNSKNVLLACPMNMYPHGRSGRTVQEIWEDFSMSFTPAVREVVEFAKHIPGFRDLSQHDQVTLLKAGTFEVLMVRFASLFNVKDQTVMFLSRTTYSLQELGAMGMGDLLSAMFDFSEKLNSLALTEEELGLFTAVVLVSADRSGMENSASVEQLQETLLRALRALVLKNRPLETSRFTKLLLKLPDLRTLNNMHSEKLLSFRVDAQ

[1] = cited from earlier work
C57Bl6 mice [2] = experiment: Circadian wheel running activity under constant darkness; type: in vivo; settings: single dose 100 mg/kg i.p. at CT6
Method in brief: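 C57Bl6 mice in wheel cages were kept 7 days on 12h:12h L:D, then moved to constant darkness. After 12 days in D:D, mice received a single i.p. injection of vehicle or test compound at CT6.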

C57Bl6 mice [3] = experiment: Circadian locomotor activity under L:D; type: in vivo; settings: L:D 12h:12h, single injection
Method in brief: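 Wheel-running actograms were recorded in C57Bl6 mice kept on 12:12 L:D after single i.p. injections of vehicle or test compound. The protocol was otherwise as in the constant-darkness wheel experiment. n=6-10.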

[4] = tested on: diet-induced obese C57BL6 mice; experiment: Diet-induced obese mice, 30-day treatment; type: in vivo; settings: DIO C57Bl6 mice, 100mg/kg i.p. b.i.d., 30 days
[5] = tested on: metabolic genes in DIO mice tissues; experiment: Metabolic gene expression in liver, WAT and skeletal muscle of DIO mice; type: in vivo; settings: 100mg/kg i.p. b.i.d., 30 days
Method in brief: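 Diet-induced obese C57BL6 mice, 20 weeks old, had 14 weeks on high-fat diet (20% carbohydrate, 60% fat) and continued on it under twice-daily i.p. dosing. Liver, WAT and skeletal muscle mRNA was quantified by QPCR, normalised to Cyclophilin b. n=6-10.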

lean C57Bl6 mice = experiment: Fasting plasma TG and Chol in lean C57Bl6 mice; type: in vivo; settings: 100 mg/kg i.p. b.i.d., 10 days
Method in brief: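 Lean C57Bl6 mice were given 100 mg/kg i.p. twice daily at CT0 and CT12 for 10 days, then fasting plasma triglycerides and total cholesterol were measured. Mean ± s.e.m., n=6-10.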

ob/ob mice = experiment: ob/ob mice, 12-day dosing; type: in vivo; settings: 100 mg/kg i.p. b.i.d., 12-days
Method in brief: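 Leptin-deficient ob/ob mice were dosed 100 mg/kg i.p. twice daily for 12 days. Body weight and body fat content were tracked; glucose and insulin tolerance were also assessed. Mean ± s.e.m., n=6-10.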

SCN explants (Per2:luc) = experiment: Bioluminescence of SCN explants from Per2:luc reporter mouse; type: cell-based; settings: 5 μM
[6] = tested on: REV-ERB responsive genes in the liver; experiment: Expression of REV-ERB responsive genes in liver after 6-day dosing; type: in vivo, mice; settings: various doses i.p., b.i.d., 6-days
[7] = tested on: core clock genes in the hypothalamus; experiment: Core clock gene expression in hypothalamus; type: in vivo, mice
Balb/c or C57Bl6 mice = experiment: Body weight and fat mass in lean mice on chronic dosing; type: in vivo
Method in brief: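 Balb/c mice given 100 mg/kg i.p. twice daily at CT0 and CT12 for 12 days; body weight and fat mass followed over treatment. Mean ± s.e.m., n=6-10 mice.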

C57Bl6 mice [8] = experiment: Comprehensive laboratory animal monitoring system; type: in vivo
Method in brief: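 C57Bl6 mice in CLAMS cages were dosed 100 mg/kg i.p. twice daily at CT0 and CT12 for 10 days. Oxygen consumption (VO2) and RER were recorded across diurnal and nocturnal phases. Fat mass was measured by DEXA after the run. Mean ± s.e.m., n=6-10.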

[9] = tested on: clock and metabolic genes in the liver; experiment: Circadian gene expression in liver after single dose; type: in vivo, mice
Method in brief: (§1)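 Male C57BL6 mice, 8-10 weeks, housed on 12h:12h L:D or in constant darkness, received a single 100 mg/kg i.p. dose at CT0. Groups (n=6) were sacrificed at CT0, CT6, CT12 and CT18; tissue mRNA measured by real-time QPCR. Data double plotted; mean ± s.e.m.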

[10] = tested on: metabolic genes in skeletal muscle; experiment: Circadian gene expression in skeletal muscle after single dose; type: in vivo, mice; settings: single dose 100 mg/kg i.p. at CT0
Method in brief: as §1

[11] = tested on: metabolic genes in white adipose tissue (WAT); experiment: Circadian gene expression in white adipose tissue after single dose; type: in vivo, mice
Method in brief: as §1

[12] = D:D, 100 mg/kg i.p. single dose at CT0
[13] = C57Bl6 mice, 100mg/kg i.p. b.i.d., 10 days
[14] = single dose 100 mg/kg i.p. at CT0

In the case of `CC(C)(C)OC(=O)CN(Cc1ccc(Cl)cc1)Cc1ccc([N+](=O)[O-])s1` [GSK4112], the “activity in GAL4-REV-ERBα and GAL4-REV-ERBβ cotransfection assays” value (REV-ERBα) is given as “limited activity” and the plasma exposure [1] is given as “no plasma exposure”.
In the case of `CCOC(=O)N1CCC(CN(Cc2ccc(Cl)cc2)Cc2ccc([N+](=O)[O-])s2)C1` (centres unmarked) [SR9009], the “locomotor activity during the subject dark phase” value (C57Bl6 mice [2]) is reported as “loss of the subsequent active period”, the “delay in the onset of locomotor activity” value (C57Bl6 mice [3]) is reported as 1 to 3 h and the “decrease in plasma insulin levels (trend)” value [4] is reported as 35%. The “decrease in plasma leptin” value [4] was 80%, the “decrease in plasma total cholesterol (Chol)” value ([4]; fasting) was 47% and the “decrease in plasma triglycerides (TGs)” value ([4]; fasting) was 12%. The “reduction of plasma glucose” value ([4]; fasting) was 19%, the “reduction of plasma non-esterified fatty acids (NEFA)” value ([4]; fasting) was 23% and the “decrease in proinflammatory cytokine IL-6” value ([4]; plasma) was 72%. For the same compound, the “Cpt1b expression in skeletal muscle” value [5] was “induced the expression”, the “Fasn expression in liver” value [5] was “significant decrease” and the “Hk1 expression in skeletal muscle” value [5] was “induced the expression”. The “Hmgcr expression in liver” value [5] was “significant decrease”, the “Pkm2 expression in skeletal muscle” value [5] was “induced the expression” and the “Ppargc1b expression in skeletal muscle” value [5] was “induced the expression”. For the same compound, the “Scd1 expression in liver” value [5] was “significant decrease”, the “Srebf2 expression in liver” value [5] was “significant decrease” and the “Ucp3 expression in skeletal muscle” value [5] was “induced the expression”. For the same compound, the “expression of genes encoding enzymes involved in TG synthesis in WAT” value [5] was “decrease in expression”, the plasma total cholesterol (lean C57Bl6 mice) was “reduce the levels” and the plasma triglycerides (lean C57Bl6 mice) was “reduce the levels”. The “glucose or insulin tolerance” value (ob/ob mice) was “no significant alterations” and the weight gain (ob/ob mice) was “suppressed the degree of weight gain”.
With `CCCCCNC(=O)N1CCC(CN(Cc2ccc(Cl)cc2)Cc2ccc([N+](=O)[O-])s2)C1` (centres unmarked) [SR9011] the “amplitude of the oscillations in SCN explants” value (SCN explants (Per2:luc)) was “suppressed the amplitude”, the “circadian oscillations in SCN explants” value (SCN explants (Per2:luc)) was “reversible inhibition of circadian oscillations” and the “period of the oscillations in SCN explants” value (SCN explants (Per2:luc)) was “no effect on the period”. For the same compound, the “Cyp7a1 expression in liver” value [6] was “dose-dependently suppressed”, the “Serpine1 expression in liver” value [6] was “dose-dependent suppression” and the “locomotor activity during the subject dark phase” value (C57Bl6 mice [2]) was “loss of the subsequent active period”. The “delay in the onset of locomotor activity” value (C57Bl6 mice [3]) was 1 to 3 h, the “circadian pattern of Rev-erbα expression in hypothalamus” value ([7]; D:D conditions) was “completely suppressed” and the “Bmal1 expression in hypothalamus” value [7, 12] was “left shift in the phase”. The “Cry2 expression in hypothalamus” value [7, 12] was “suppressed”, the “Per2 expression amplitude in hypothalamus” value [7, 12] was “enhanced” and the “circadian pattern of expression of Npas2 in hypothalamus” value [7, 12] was “completely eliminated”. For the same compound, the “pattern of expression of Clock in hypothalamus” value [7, 12] was “enhanced amplitude of the oscillation”, the “circadian pattern of Rev-erbα expression in hypothalamus” value ([7]; L:D conditions) was “no effect” and the “body weight and fat mass” value (Balb/c or C57Bl6 mice; 100mg/kg, i.p., b.i.d., 12 days) was “weight loss due to decreased fat mass”. For the same compound, the food intake (Balb/c or C57Bl6 mice; chronic administration, data not shown) was “not affected”, the “increase in nocturnal food consumption” value (C57Bl6 mice [8]; [13]) was 10% and the “increase in oxygen consumption (VO2)” value (C57Bl6 mice [8]; [13]) was 5%. The “rate of food intake” value (C57Bl6 mice [8]; [13]) was “no effect”, the respiratory exchange ratio (C57Bl6 mice [8]; [13]) was “no change” and the “total daily food intake” value (C57Bl6 mice [8]; [13]) was “no effect”. The decrease in movement (C57Bl6 mice [8]; C57Bl6 mice, 100mg/kg i.p. b.i.d., 10 days, x-axis beam breaks) was 15%, the “fat mass (DEXA) vs. vehicle” value (C57Bl6 mice [8]; after 10-day CLAMS experiment) was “decrease in fat mass” and the “Nampt gene expression in the liver” value ([9]; single dose) was “suppressed the circadian rhythm”. The “Nocturnin (Ccrn4l) expression in hepatic tissue” value ([9]; single dose) was “suppression”, the “Bmal1 expression in liver” value [9, 14] was “unaffected” and the “Cyp7a1 expression in liver” value [9, 14] was “decreased”. For the same compound, the “Fasn expression in liver” value [9, 14] was “phase shifted”, the “Npas2 expression in liver” value [9, 14] was “unaffected” and the “Per2 expression pattern in liver” value [9, 14] was “altered”. The “Ppargc1a circadian expression in liver” value [9, 14] was “suppressed”, the “Ppargc1b circadian expression in liver” value [9, 14] was “suppressed” and the “Scd1 expression in liver” value [9, 14] was “suppressed”. For the same compound, the “Srebf1 expression in liver” value [9, 14] was “suppressed”, the “Srebf2 expression in liver” value [9, 14] was “decreased” and the “Hmgcr expression in liver” value ([9]; single dose 100 mg/kg i.p. at CT0, acute model) was “unaffected”. For the same compound, the “Cpt1b expression in skeletal muscle” value [10] was “elevated”, the “Hk1 expression in skeletal muscle” value [10] was “increase” and the “Pkm2 expression in skeletal muscle” value [10] was “increase”. The “Pppargc1b expression in skeletal muscle” value [10] was “elevated”, the “Ucp3 expression in skeletal muscle” value [10] was “elevated” and the “Nocturnin (Ccrn4l) expression in adipose tissue” value ([11]; single dose) was “suppression”. For the same compound, the “Dgat1 expression in WAT” value [11, 14] was “suppressed”, the “Dgat 2 expression in WAT” value [11, 14] was “suppressed” and the “Hsl expression in WAT” value [11, 14] was “suppressed”. The “Mgat circadian expression in WAT” value [11, 14] was “disturbed”, the “Plin1 expression in WAT” value [11, 14] was “suppressed” and the plasma total cholesterol (lean C57Bl6 mice) was “reduce the levels”. For the same compound, the plasma triglycerides (lean C57Bl6 mice) was “reduce the levels”.
